Measured values taken from ChEMBL document CHEMBL1150238, “Podophyllotoxin directly binds a hinge domain in E2 of HPV and inhibits an E2/E7 interaction in vitro” (Bioorg Med Chem, 2008).
Active and inactive are the calls of the source. The calls are words filed in the database; no cut-off is given here.

How the values were obtained:
[1] = Cytotoxicity against mouse L210 cells after 48 hrs; type: functional, cell-based; conditions: L210, 48 h
In short: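 Cells seeded at 1.0 × 10⁴ per 100 µL and preincubated 24 h at 37 °C, 5% CO2. They were then exposed to graded compound concentrations for 48 h. WST-8 reagent added for 4 h, and absorbance read at 450 nm.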

Regulatory protein E2 [2] = molecular target: T1, Regulatory protein E2 (Human papillomavirus type 1a, UniProt P03118); assay: Binding affinity to HPV1a recombinant E2 protein by surface plasmon resonance method
T1 sequence (P03118 whole entry): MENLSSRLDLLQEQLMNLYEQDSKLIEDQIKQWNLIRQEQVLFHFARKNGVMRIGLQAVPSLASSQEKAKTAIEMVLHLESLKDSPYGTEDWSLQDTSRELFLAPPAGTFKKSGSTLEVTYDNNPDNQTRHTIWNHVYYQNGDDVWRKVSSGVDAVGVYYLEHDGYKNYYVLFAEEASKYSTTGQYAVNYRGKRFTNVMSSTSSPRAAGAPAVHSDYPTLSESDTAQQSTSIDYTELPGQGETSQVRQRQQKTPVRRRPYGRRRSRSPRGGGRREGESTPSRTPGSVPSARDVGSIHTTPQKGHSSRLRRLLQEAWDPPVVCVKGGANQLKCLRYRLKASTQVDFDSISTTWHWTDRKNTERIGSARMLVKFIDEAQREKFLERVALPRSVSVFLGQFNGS
In short: (§1)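 E2 proteins (full-length and HPV 1a domain constructs, FLAG-tagged) expressed in E. coli with 1 mM IPTG induction for 3 h and purified by FPLC. Proteins amine-coupled to sensor chip (EDC/NHS activation, 10 mM acetate pH 4.0–6.0, ethanolamine block). PT flowed at various concentrations in PBS pH 7.4, 0.005% Tween20, 5% glycerol, 5% DMSO, 20–30 µL/min, 25 °C. Reference flow cell subtracted, KD derived; replicates over two times.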

[3] = molecular target: T2, Regulatory protein E2 (Human papillomavirus type 1a) (UniProt P03118); assay: Inhibition of HPV1a E2-E7 protein interaction at 250 uM assessed as rate of E2 binding to E7 protein by surface plasmon resonance method; set-up: scale not given: the % may be the effect or the level left
T2 sequence (whole entry): T1 sequence (P03118 whole entry)
In short: (§2)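 SPR competition format: E2 protein at 0.1 µM was mixed with PT in 5% DMSO and injected at 30 µL/min, 25 °C. Bound E2 amount was compared at 115 s after injection. Buffer alone and PT without E2 served as sensorgram controls.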

[4] = molecular target: T2, Regulatory protein E2 (Human papillomavirus type 1a); assay: Inhibition of HPV1a E2-E7 protein interaction at 500 uM assessed as rate of E2 binding to E7 protein by surface plasmon resonance method; set-up: scale not given: the % may be the effect or the level left; in short: as §2
Regulatory protein E2 [5] = molecular target: T1, Regulatory protein E2; assay: Binding affinity to HPV1a recombinant E2 protein DNA binding domain by surface plasmon resonance assay; in short: as §1
Regulatory protein E2 [6] = molecular target: T3, Regulatory protein E2 (Human papillomavirus 16, UniProt P03120); assay: Binding affinity to HPV16 recombinant E2 protein by surface plasmon resonance method; in short: as §1
T3 sequence (P03120 whole entry): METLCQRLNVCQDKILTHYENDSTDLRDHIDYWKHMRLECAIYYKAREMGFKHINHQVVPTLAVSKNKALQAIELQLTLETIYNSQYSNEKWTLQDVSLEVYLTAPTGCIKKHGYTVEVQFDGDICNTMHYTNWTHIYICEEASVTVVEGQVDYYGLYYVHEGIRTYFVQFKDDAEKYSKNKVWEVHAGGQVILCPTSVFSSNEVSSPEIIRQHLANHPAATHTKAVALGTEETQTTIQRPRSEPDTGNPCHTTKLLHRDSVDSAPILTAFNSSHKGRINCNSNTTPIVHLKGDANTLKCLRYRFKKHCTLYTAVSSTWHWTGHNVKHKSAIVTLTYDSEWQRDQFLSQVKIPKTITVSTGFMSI

Regulatory protein E2 [7] = molecular target: T1, Regulatory protein E2; assay: Binding affinity to HPV1a recombinant E2 protein hinge domain by surface plasmon resonance assay; in short: as §1
Regulatory protein E2 [8] = molecular target: T1, Regulatory protein E2; assay: Binding affinity to HPV1a recombinant E2 protein activator domain by surface plasmon resonance assay; in short: as §1
[9] = molecular target: T2, Regulatory protein E2 (Human papillomavirus type 1a); assay: Inhibition of HPV1a recombinant E2 protein-DNA interaction by electron mobility shift assay
Regulatory protein E2 [10] = molecular target: T4, Regulatory protein E2 (human papillomavirus 11, UniProt P04015); assay: Binding affinity to HPV11 recombinant E2 protein by surface plasmon resonance method; in short: as §1
T4 sequence (P04015 whole entry): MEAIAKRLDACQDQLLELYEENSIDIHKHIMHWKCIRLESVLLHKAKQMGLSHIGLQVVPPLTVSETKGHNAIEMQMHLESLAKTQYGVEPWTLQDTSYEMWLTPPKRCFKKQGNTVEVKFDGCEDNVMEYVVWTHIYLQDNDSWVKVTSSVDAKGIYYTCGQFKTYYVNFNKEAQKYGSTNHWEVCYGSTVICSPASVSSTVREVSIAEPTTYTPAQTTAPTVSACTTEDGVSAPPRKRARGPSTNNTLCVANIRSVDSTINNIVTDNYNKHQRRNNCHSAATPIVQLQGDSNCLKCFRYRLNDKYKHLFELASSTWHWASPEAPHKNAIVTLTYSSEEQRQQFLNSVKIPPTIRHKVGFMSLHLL

SMILES	IC50 [1] [µM]	Kd (Regulatory protein E2 [2]) [µM]	Activity [3] [%]	Activity [4] [%]	Kd (Regulatory protein E2 [5]) [µM]	Kd (Regulatory protein E2 [6]) [µM]	Kd (Regulatory protein E2 [7]) [µM]	Kd (Regulatory protein E2 [8]) [µM]	Activity [9]	Kd (Regulatory protein E2 [10]) [µM]
COc1cc([C@@H]2c3cc4c(cc3[C@H](OC(=O)CCCCCNC(=O)CCCC[C@@H]3SC[C@@H]5NC(=O)N[C@@H]53)[C@H]3COC(=O)[C@H]23)OCO4)cc(OC)c1OC	0.4	–	–	–	–	–	–	–	–	–
COc1cc([C@@H]2c3cc4c(cc3[C@@H](O[C@@H]3O[C@@H]5CO[C@@H](C)O[C@H]5[C@H](O)[C@H]3O)[C@H]3COC(=O)[C@H]23)OCO4)cc(OC)c1O [ETOPOSIDE]	–	210	82	–	–	–	–	–	–	–
COc1cc([C@@H]2c3cc4c(cc3[C@H](O)[C@H]3COC(=O)[C@H]23)OCO4)cc(OC)c1OC [PODOFILOX]	0.007	24.1	60.6	49.1	> 400	70.5	1.05	> 400	inactive	20.1
